Experiment [1] has as its system Mus musculus. As to the kind of experiment: Antiinflammatory activity in po dosed mouse assessed as inhibition of LPS-induced TNFalpha production administered 30 mins before LPS challenge measured after 1 hr by ELISA. The experiment is classed as functional. The note with it: read-out: ID50 (the source's name). The gist of the method:
(§1)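 Groups of five mice were used. ID50 came from a least-squares linear regression of % inhibition against log dose, with 95% confidence intervals by Fieller's theorem.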
For orientation: In an ELISA, binding on a coated surface is turned into a signal by an enzyme label.

For experiment [2], the system named is Blood. Description: Antiinflammatory activity in human whole blood assessed as inhibition of LPS-induced TNFalpha production after 6 hrs by immunoassay. Type of experiment: functional, tissue-based. The gist of the method: (§2)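 Values are the mean and SD of three to four determinations. IC50 came from a least-squares linear regression of % inhibition against log concentration, with 95% confidence intervals by Fieller's theorem.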

In experiment [3] the test system is Mus musculus. Description: Antiinflammatory activity in po dosed mouse assessed as inhibition of LPS-induced IL1-beta production administered 2 hrs after LPS challenge. Type of experiment: functional. The conditions noted are these: read-out: ID50 (the source's name). The gist of the method: as §1
In experiment [4] the target is T1, Mitogen-activated protein kinase 13 (Homo sapiens) (UniProt O15264).
T1 sequence (whole entry): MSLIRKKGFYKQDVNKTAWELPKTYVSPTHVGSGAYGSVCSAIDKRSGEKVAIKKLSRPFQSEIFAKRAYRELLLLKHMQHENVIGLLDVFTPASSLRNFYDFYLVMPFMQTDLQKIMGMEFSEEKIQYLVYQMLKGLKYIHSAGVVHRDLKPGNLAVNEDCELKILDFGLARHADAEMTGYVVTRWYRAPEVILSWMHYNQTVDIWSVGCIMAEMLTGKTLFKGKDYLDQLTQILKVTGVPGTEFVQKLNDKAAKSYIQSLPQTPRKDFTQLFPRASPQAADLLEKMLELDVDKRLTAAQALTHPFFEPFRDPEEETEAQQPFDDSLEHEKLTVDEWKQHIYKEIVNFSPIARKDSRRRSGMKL
Description: Inhibition of p38delta at 10 uM.

Experiment [5] has as its system Blood. As to the kind of experiment: Antiinflammatory activity in human whole blood assessed as inhibition of LPS-induced IL-8 production after 6 hrs by immunoassay. The experiment is classed as functional, tissue-based. The gist of the method: as §2
Experiment [6] has as its system Blood. Description: Antiinflammatory activity in human whole blood assessed as inhibition of LPS-induced IL-6 production after 6 hrs by immunoassay. Type of experiment: functional, tissue-based. The gist of the method: as §2
Experiment [7] has as its target Mitogen-activated protein kinase 14 (Homo sapiens, UniProt Q16539). As to the kind of experiment: Inhibition of p38alpha. The gist of the method:
(§3)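 Kinase inhibition IC50 was the mean and SD of three to four determinations. It was derived by least-squares linear regression of % inhibition against log concentration, with 95% confidence intervals by Fieller's theorem.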

The species entered for experiment [8] is Mus musculus. As to the kind of experiment: Antiarthritic activity in DBA/1 mouse assessed as inhibition of anti-collagen antibody-induced arthritis after 3 weeks. The experiment is classed as functional. The conditions noted are these: DBA/1, 504 h, read-out: ID50 (the source's name). The gist of the method:
as §1

Experiment [9] has as its target T2, Mitogen-activated protein kinase 13 (Homo sapiens, UniProt O15264).
T2 sequence (O15264 whole entry): T1 sequence (whole entry)
Description: Inhibition of p38delta. The gist of the method: as §3

In experiment [10] the target is T3, Mitogen-activated protein kinase 12 (Homo sapiens, UniProt P53778).
T3 sequence (P53778 whole entry): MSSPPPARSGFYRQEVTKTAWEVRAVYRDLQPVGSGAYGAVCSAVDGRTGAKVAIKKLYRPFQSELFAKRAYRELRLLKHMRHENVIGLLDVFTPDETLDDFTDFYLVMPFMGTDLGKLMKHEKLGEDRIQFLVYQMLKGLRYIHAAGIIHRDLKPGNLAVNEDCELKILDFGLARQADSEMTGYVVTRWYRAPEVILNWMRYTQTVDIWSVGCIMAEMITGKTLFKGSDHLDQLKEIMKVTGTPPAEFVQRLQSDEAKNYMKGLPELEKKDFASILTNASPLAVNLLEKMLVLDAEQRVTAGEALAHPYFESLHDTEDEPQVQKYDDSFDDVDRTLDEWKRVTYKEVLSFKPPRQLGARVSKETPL
As to the kind of experiment: Inhibition of p38-gamma. The gist of the method: as §3

In experiment [11] the target is T4, Mitogen-activated protein kinase 12 (Homo sapiens) (UniProt P53778).
T4 sequence (whole entry): T3 sequence (P53778 whole entry)
As to the kind of experiment: Inhibition of p38-gamma at 10 uM.

Experiment [12] has as its target Mitogen-activated protein kinase 11 (Homo sapiens, UniProt Q15759). As to the kind of experiment: Inhibition of p38beta. The gist of the method:
as §3

Experiment [13] is filed under the species Mus musculus. Description: Antiarthritic activity in DBA/1 mouse assessed as inhibition of collagen-induced arthritis. Type of experiment: functional. The conditions noted are these: read-out: ID50 (the source's name). The gist of the method: as §1
The test system of experiment [14] is Rattus norvegicus. As to the kind of experiment: Antiarthritic activity in po dosed heat-killed mycobacterium tuberculosis-induced rat arthritis model assessed as decrease in paw volume administered QD for 20 days measured on day 21 by plethysmometry. The note with it: read-out: ID50 (the source's name). Type of experiment: functional.
Experiment [15] has as its system Rattus norvegicus. Description: Antiarthritic activity in po dosed heat-killed mycobacterium tuberculosis-induced rat arthritis model assessed as decrease in paw volume administered BID for 7 days measured 24 hrs post last dose by plethysmometry. The experiment is classed as functional. The note with it: read-out: ID50 (the source's name). The gist of the method:
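Adjuvant arthritis was established by day 18, and rats with injected-foot volume ≥2.75 mL were grouped to equal means. Test agents in 0.5% CMC were given orally at 5 mL/kg twice daily on days 18–24. Feet were measured by plethysmometer on days 18, 20, 23 and 25. The swelled-foot ratio (day 25/day 18, corrected by normal animals) gave % inhibition versus controls. n=5.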

Experiment [16] deals with Blood. As to the kind of experiment: Antiinflammatory activity in human whole blood assessed as inhibition of LPS-induced IL1-beta production after 6 hrs by immunoassay. Type of experiment: functional, tissue-based. The gist of the method: as §2
Experiment [17] concerns Rattus norvegicus. Description: Analgesic activity in po dosed heat-killed mycobacterium tuberculosis-induced rat arthritis model assessed as decrease in squeaking behavior after 72 hrs […]. Type of experiment: functional. The conditions noted are these: read-out: ID50 (the source's name).
Experiment [18] concerns Mus musculus. Description: Antiinflammatory activity in po dosed mouse assessed as inhibition of LPS-induced IL-6 production. The experiment is classed as functional. The note with it: read-out: ID50 (the source's name). The gist of the method: as §1
Experiment [19] concerns Blood. As to the kind of experiment: Antiinflammatory activity in human whole blood assessed as inhibition of LPS-induced TNFalpha production at 1 uM after 6 hrs by immunoassay. Type of experiment: functional.

Active and inactive are the calls of the source. The rule behind the calls is not given here.

Sequence of Mitogen-activated protein kinase 11 (Q15759 whole entry): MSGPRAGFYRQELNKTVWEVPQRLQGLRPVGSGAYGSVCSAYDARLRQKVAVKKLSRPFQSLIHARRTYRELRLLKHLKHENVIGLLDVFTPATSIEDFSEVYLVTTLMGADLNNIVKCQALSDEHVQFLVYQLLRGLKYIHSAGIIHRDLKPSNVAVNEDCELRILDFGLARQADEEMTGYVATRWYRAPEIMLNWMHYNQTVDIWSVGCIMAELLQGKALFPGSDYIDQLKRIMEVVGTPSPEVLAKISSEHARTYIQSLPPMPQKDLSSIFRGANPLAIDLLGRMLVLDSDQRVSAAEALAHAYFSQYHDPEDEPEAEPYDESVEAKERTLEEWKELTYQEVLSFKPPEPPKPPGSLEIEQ
Sequence of Mitogen-activated protein kinase 14 (Q16539 whole entry): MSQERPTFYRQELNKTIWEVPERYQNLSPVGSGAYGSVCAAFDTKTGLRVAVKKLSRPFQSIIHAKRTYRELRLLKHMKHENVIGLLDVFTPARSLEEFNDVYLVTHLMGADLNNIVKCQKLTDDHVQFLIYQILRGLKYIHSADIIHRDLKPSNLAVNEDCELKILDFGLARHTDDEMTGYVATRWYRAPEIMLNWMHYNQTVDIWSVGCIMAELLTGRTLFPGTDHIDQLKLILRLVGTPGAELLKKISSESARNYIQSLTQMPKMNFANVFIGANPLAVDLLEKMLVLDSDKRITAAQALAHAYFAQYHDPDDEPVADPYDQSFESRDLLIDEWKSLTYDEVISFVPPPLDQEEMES

Regarding `Fc1ccc(-c2[nH]cc(C3=CCN4CCCCC4C3)c2-c2ccncc2)cc1` (stereo not drawn), the ED50 in the experiment on Mus musculus [1] was 3.55 mg/kg. Besides, in the experiment with Blood [2], the IC50 was 810 nM.

`Fc1ccc(-c2[nH]cc(C3=C[C@@H]4CCCN4CC3)c2-c2ccncc2)cc1`: the ED50 in the experiment on Mus musculus [3] came to 8.63 mg/kg; in the experiment filed under Mus musculus [8], 2.22 mg/kg; in the experiment with Mus musculus [1], 0.93 mg/kg; in the experiment filed under Mus musculus [13] it was 2.38 mg/kg; with Rattus norvegicus [14] it was 3.1 mg/kg; in the experiment on Rattus norvegicus [15], 4.9 mg/kg. In addition, the ED50 in the experiment with Rattus norvegicus [17] stood at 2.9 mg/kg; in the experiment with Mus musculus [18] it was 0.11 mg/kg. Also, the inhibition result in experiment [4] and in [11] was “inactive” each time. Also, the 50% inhibitory concentration (IC50) in the experiment on Blood [5] is 16 nM; in the experiment with Blood [6] it was 880 nM; in experiment [7], 34 nM; in experiment [9], more than 10000 nM; in experiment [10], more than 10000 nM; in experiment [12], 572 nM. For the same compound, the IC50 in the experiment on Blood [16] was 20 nM; with Blood [2], 26 nM.

On to `Fc1ccc(-c2[nH]cc(C3=CC4CCCCN4CC3)c2-c2ccncc2)cc1` (stereo not drawn), for which the ED50 with Mus musculus [1] was 2.27 mg/kg. Also, in the experiment with Blood [2], the IC50 amounted to 310 nM.

For `Fc1ccc(-c2[nH]cc(C3=CCN4CCCC4C3)c2-c2ccncc2)cc1` (stereo not drawn), in the experiment on Mus musculus [1], the ED50 is 2.85 mg/kg. Moreover, in the experiment on Blood [2], the IC50 came to 600 nM.

`Fc1ccc(-c2[nH]cc(C3=CC4CCCN4CC3)c2-c2ccncc2)cc1` (stereo not drawn): the ED50 with Mus musculus [1] turned out to be 1.09 mg/kg. Moreover, the IC50 with Blood [2] came to 42 nM.

For `Fc1ccc(-c2[nH]cc(C3=C[C@H]4CCCN4CC3)c2-c2ccncc2)cc1`, the inhibition at 1 µM in the experiment with Blood [19] stood at 49%. Further, the ED50 in the experiment on Mus musculus [1] stood at 6.59 mg/kg.

A word on the IC50: it is the point on the concentration scale where inhibition reaches its midpoint. One may read the inhibition as the change of the read-out against control, counted positive when it falls.

Values taken from ChEMBL document CHEMBL1208780, “Tetrahydropyridine derivatives with inhibitory activity on the production of proinflammatory cytokines: part 3” (Bioorg Med Chem Lett, 2010).
